From ChEMBL document CHEMBL3425433, “Discovery of bicyclic pyrazoles as class III histone deacetylase SIRT1 and SIRT2 inhibitors” (Bioorg Med Chem Lett, 2015)
Calls of active or inactive are those of the source. The calls are words filed in the database; no cut-off is given here.

How the values were obtained:
[1] = target: T1, Histone deacetylase 8 (Homo sapiens) (UniProt Q9BY41); experiment: Inhibition of HDAC8 (unknown origin)
T1 sequence (whole entry): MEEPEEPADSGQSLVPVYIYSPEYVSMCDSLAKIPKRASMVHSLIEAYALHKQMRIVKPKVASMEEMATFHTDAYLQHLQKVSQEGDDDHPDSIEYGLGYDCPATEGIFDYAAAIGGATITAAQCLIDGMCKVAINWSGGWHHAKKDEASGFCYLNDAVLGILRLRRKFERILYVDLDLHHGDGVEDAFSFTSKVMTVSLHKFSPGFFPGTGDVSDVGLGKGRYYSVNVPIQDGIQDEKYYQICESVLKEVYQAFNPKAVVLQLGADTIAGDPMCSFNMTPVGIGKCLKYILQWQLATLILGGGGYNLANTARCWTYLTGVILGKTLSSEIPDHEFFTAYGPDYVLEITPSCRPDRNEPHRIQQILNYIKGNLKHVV

[2] = target: T2, Histone deacetylase 7 (Homo sapiens) (UniProt Q8WUI4); experiment: Inhibition of HDAC7 (unknown origin)
T2 sequence (whole entry): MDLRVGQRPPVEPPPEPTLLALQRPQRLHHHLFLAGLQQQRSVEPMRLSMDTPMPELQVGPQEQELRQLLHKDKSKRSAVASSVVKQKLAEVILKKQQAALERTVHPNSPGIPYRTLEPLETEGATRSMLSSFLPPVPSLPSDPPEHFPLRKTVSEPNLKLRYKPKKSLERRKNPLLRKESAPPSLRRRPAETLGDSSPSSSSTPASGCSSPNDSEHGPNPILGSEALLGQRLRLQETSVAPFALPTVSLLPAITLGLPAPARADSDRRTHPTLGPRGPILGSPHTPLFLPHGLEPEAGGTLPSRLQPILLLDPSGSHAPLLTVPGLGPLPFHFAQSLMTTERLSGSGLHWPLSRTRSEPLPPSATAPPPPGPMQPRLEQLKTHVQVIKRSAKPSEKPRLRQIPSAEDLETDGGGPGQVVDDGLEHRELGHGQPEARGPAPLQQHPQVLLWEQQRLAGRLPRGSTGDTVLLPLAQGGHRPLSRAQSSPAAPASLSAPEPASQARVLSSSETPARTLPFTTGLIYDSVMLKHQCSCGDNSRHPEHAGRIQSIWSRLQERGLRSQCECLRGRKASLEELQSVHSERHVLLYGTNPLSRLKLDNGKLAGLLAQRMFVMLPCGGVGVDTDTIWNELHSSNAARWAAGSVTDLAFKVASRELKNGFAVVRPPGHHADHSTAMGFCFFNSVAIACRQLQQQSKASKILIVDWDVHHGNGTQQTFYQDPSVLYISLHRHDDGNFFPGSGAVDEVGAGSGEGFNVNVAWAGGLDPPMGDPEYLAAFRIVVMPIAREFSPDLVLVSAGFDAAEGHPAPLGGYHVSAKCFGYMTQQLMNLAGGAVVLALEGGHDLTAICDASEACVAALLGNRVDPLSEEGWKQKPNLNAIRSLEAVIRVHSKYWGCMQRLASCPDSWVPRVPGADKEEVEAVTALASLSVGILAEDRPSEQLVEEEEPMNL

[3] = target: T3, NAD-dependent protein deacetylase sirtuin-1 (Homo sapiens, UniProt Q96EB6); experiment: Inhibition of His-tagged human recombinant SIRT1 expressed in Escherichia coli using Cbz-Lys(Ac)-AMC as substrate by fluorescence assay
T3 sequence (Q96EB6 whole entry): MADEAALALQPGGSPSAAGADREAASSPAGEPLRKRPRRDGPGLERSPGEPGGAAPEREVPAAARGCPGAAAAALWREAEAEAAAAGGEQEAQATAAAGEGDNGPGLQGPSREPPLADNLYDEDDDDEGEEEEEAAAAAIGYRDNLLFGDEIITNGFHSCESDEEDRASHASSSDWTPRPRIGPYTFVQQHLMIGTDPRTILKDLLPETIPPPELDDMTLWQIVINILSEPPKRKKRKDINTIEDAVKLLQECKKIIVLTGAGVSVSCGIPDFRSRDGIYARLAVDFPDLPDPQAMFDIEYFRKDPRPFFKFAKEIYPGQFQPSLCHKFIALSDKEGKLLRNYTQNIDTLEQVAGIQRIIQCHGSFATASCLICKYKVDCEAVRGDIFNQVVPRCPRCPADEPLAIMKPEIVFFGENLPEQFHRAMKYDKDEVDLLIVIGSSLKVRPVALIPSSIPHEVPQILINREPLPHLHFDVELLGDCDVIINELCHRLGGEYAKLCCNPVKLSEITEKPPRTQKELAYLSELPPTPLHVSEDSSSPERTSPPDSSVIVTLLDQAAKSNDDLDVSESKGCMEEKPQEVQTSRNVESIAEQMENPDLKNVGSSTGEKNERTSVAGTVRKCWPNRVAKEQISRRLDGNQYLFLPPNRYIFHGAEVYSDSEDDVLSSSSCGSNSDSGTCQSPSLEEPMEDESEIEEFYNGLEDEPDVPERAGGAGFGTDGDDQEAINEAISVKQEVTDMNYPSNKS

[4] = target: T4, NAD-dependent protein deacetylase sirtuin-1 (Homo sapiens) (UniProt Q96EB6); experiment: Inhibition of SIRT1-mediated endogenous p53 deacetylase activity in human Namalwa cells assessed as concentration required to […] to twice the basal level after 3 hrs by ELISA; format: cell-based
T4 sequence (whole entry): T3 sequence (Q96EB6 whole entry)
Outline: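 Namalwa cells, 50,000/well, were exposed 3 h at 37 °C, 5% CO2, to 0.005–50 µM final (0.95% DMSO). Lysates were ELISA-captured on anti-p53 (DO-1), probed overnight with anti-acetyl-Lys382-p53, then HRP conjugate and Amplex Red (15 min; ex 550/em 610 nm). IC2xB is the concentration doubling basal (lowest) fluorescence. Means of three experiments.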

[5] = tested on: Plasma; experiment: Metabolic stability in mouse plasma; format: ADME, cell-free
[6] = Clearance in rat; format: ADME, organism-based; settings: in vivo
[7] = Half life in rat; format: ADME, organism-based; settings: in vivo
[8] = Oral bioavailability in rat; format: ADME, organism-based; settings: in vivo
[9] = target: T5, NAD-dependent protein deacetylase sirtuin-2 (Homo sapiens, UniProt Q8IXJ6); experiment: Inhibition of His-tagged human recombinant SIRT2 expressed in Escherichia coli using Cbz-Lys(Ac)-AMC as substrate by fluorescence assay
T5 sequence (Q8IXJ6 whole entry): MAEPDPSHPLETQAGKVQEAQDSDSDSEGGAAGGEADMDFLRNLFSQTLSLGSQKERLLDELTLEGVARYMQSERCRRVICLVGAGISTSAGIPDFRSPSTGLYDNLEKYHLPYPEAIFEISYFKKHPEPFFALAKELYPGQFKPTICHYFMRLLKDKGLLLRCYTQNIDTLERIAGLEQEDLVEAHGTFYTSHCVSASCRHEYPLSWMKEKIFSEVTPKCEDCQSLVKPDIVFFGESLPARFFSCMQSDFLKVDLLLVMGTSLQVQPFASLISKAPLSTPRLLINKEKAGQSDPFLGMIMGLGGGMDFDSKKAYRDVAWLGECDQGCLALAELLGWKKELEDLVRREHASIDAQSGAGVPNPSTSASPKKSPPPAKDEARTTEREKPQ

Row | inhibition [1] | inhibition [2] | SMILES | further results
1 | inactive | inactive | NC(=O)C1CC(c2ccccc2)Cc2c(-c3ccc(Cl)cc3)n[nH]c21 (mixture of isomers) | 
2 | inactive | inactive | NC(=O)C1CCCc2c(-c3ccc(Cl)cc3)n[nH]c21 (racemic) | IC50 [3]: 1000 nM; INH [4]: 0.5 µM; Stability [5]: Stable; clearance [6]: 30 mL/min/kg; half-life [7]: 66 min; bioavailability [8]: 20%
3 | inactive | inactive | NC(=O)C1CCCc2c(-c3ccc(Cl)c(F)c3)n[nH]c21 (racemic) | IC50 [3]: 2600 nM
4 | inactive | inactive | NC(=O)C1CCCc2c(-c3ccc(Br)cc3)n[nH]c21 (racemic) | IC50 [3]: 1900 nM; INH [4]: 1.5 µM
5 | inactive | inactive | Cc1ccc(-c2n[nH]c3c2CCCC3C(N)=O)cc1 (racemic) | IC50 [3]: 6200 nM
6 | inactive | inactive | NC(=O)C1CCCc2c(-c3cc(Br)cs3)n[nH]c21 (racemic) | IC50 [3]: 11000 nM
7 | inactive | inactive | NC(=O)C1CCCc2c(-c3cc4ccccc4s3)n[nH]c21 (racemic) | IC50 [3]: 1700 nM; IC50 [9]: 5.3 µM
8 | inactive | inactive | NC(=O)C1CCCc2c(-c3cc4ccccc4o3)n[nH]c21 (racemic) | IC50 [3]: 3100 nM; IC50 [9]: 9 µM
9 | inactive | inactive | NC(=O)C1CCCc2c(-c3nc4ccccc4s3)n[nH]c21 (racemic) | IC50 [3]: 2200 nM; IC50 [9]: 8.3 µM; INH [4]: 0.9 µM
10 | inactive | inactive | Cn1c(-c2n[nH]c3c2CCCC3C(N)=O)cc2ccccc21 (racemic) | IC50 [3]: 2700 nM; IC50 [9]: 7.8 µM
11 | inactive | inactive | NC(=O)C1CCCCc2c(-c3ccc(Cl)cc3)n[nH]c21 (racemic) | IC50 [3]: 2100 nM; IC50 [9]: 6.8 µM; INH [4]: 0.8 µM
12 | inactive | inactive | CC1(C)CCC(C(N)=O)c2[nH]nc(-c3ccc(Cl)cc3)c21 (racemic) | 
13 | inactive | inactive | CC1(C)Cc2c(-c3cc4ccccc4s3)n[nH]c2C(C(N)=O)C1 (racemic) | 
14 | inactive | inactive | CC1(C)Cc2c(-c3ccc(Br)cc3)n[nH]c2C(C(N)=O)C1 (racemic) | 
15 | inactive | inactive | CC1(C)Cc2c(-c3ccc(Cl)c(Cl)c3)n[nH]c2C(C(N)=O)C1 (racemic) | 
16 | inactive | inactive | CCOC(=O)C1CCCc2c(-c3ccc(Cl)c(F)c3)n[nH]c21 (racemic) | 
17 | inactive | inactive | CNC(=O)C1CCCc2c(-c3ccc(Cl)cc3)n[nH]c21 (racemic) | 

Row | inhibition [1] | inhibition [2] | SMILES | further results
18 | inactive | inactive | COc1ccc(-c2n[nH]c3c2CCCC3C(N)=O)cc1 (racemic) | 
19 | inactive | inactive | Cn1c(-c2n[nH]c3c2CC(C)(C)CC3C(N)=O)cc2ccccc21 (racemic) | 
20 | inactive | inactive | Cn1c(-c2n[nH]c3c2CCCC3C(N)=O)cc2cc(Cl)ccc21 (racemic) | 
21 | inactive | inactive | Cn1cc(-c2n[nH]c3c2CCCC3C(N)=O)c2ccccc21 (racemic) | 
22 | inactive | inactive | NC(=O)C1CC2(Cc3c(-c4ccc(Cl)cc4)n[nH]c31)OCCO2 (racemic) | 
23 | inactive | inactive | NC(=O)C1CCCCCc2c(-c3ccc(Cl)cc3)n[nH]c21 (racemic) | 
24 | inactive | inactive | NC(=O)C1CCCc2c(-c3cc4cc(Br)ccc4s3)n[nH]c21 (racemic) | 
25 | inactive | inactive | NC(=O)C1CCCc2c(-c3cc4ccccc4[nH]3)n[nH]c21 (racemic) | 
26 | inactive | inactive | NC(=O)C1CCCc2c(-c3ccc(C(F)(F)F)cc3)n[nH]c21 (racemic) | 
27 | inactive | inactive | NC(=O)C1CCCc2c(-c3ccc(Cl)cc3Cl)n[nH]c21 (racemic) | 
28 | inactive | inactive | NC(=O)C1CCCc2c(-c3ccc(F)cc3)n[nH]c21 (racemic) | 
29 | inactive | inactive | NC(=O)C1CCCc2c(-c3cccc(Cl)c3)n[nH]c21 (racemic) | 
30 | inactive | inactive | NC(=O)C1CCCc2c(-c3ccccc3)n[nH]c21 (racemic) | 
31 | inactive | inactive | NC(=O)C1CCCc2c(-c3ccccc3Cl)n[nH]c21 (racemic) | 
32 | inactive | inactive | NC(=O)C1CCCc2c(-c3cccs3)n[nH]c21 (racemic) | 
33 | inactive | inactive | NC(=O)C1CCCc2c(-c3csc4ccccc34)n[nH]c21 (racemic) | 
34 | inactive | inactive | NC(=O)C1Cc2ccccc2Cc2c(-c3ccc(Cl)cc3)n[nH]c21 (racemic) | 
